PubChem BioAssay
Active and inactive are the calls of the source.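 Rule for the calls, unless noted: active = viability at or below 10% of carrier control in both of two separate runs; inconclusive = viability at or below 10% in only one of the two runs; inactive = the rest.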

Key:
[1] = SK-BR-3 cell growth inhibitors, pilot screen, 24 h, human (AID 572); conditions: SK-BR-3 viability, CellTiter-Glo luminescence, at 10 µM, stronger effect = lower value;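 note: compound exposure lasted between 18 and 24 h rather than exactly 24 h; 100% = carrier-treated control wells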
[2] = HUVEC growth inhibition – cell-based, human, primary screen (AID 575;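 active = viability at or below 30% in both replicate assays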;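 note: 100% = median of untreated cell wells with 0.1% DMSO on each plate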); conditions: HUVEC proliferation, CellTiter-Glo luminescence, 72 h; at 10 µM; stronger effect = lower value
Procedure, shortened: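 material = primary HUVEC, no more than 12 passages | input = 1250 cells per well | controls = vehicle and MePR control wells | measured by = CTG luminescence | times = 72 h compound incubation | format = collagen-coated 384-well format | read-out = % viability vs DMSO wells | doses = single 10 µM dose, 0.1% DMSO, from 5x medium stock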

[3] = growth inhibitors of H69AR lung tumor, primary screen, human, duplicate replicates (AID 580;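 active = viability at or under a set limit in both replicates, limit being median viability minus 3 SD, cut at about 48% in these data, passing the limit was not always enough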;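 note: 100% = mean luminescence of untreated wells and 0% = no signal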); conditions: H69AR lung tumor cells viability, ATP luminescence, 72 h; at 10 µM; stronger effect = lower value
[4] = reversal of MRP1-mediated doxorubicin resistance, pilot screen, H69AR cells, doxorubicin co-treatment (AID 601;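 active = viability loss from added drug above about 55%, and viability with drug at most 40%, in both replicates, limit read from the data, passing the limit was not always enough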); conditions: CellTiter-Glo, 72 h, at 10 µM; for differential viability (reversal): stronger effect = higher value
[5] = 384-well plate pilot, post-Golgi transport modulator project, inhibition of yeast transport mutant growth (AID 636; in the data active = inhibition above about 31%); conditions: absorbance 615 nm, about 18 h, stronger effect = higher value
[6] = growth suppression of yeast trafficking mutant, preliminary HTS, modulators of trafficking downstream of Golgi apparatus project, 1536-format plate, OD 615 nm (AID 637; in the data active = inhibition above about 30%); conditions: yeast transport mutant growth, absorbance 615 nm, 18 h; stronger effect = higher value
[7] = H69AR cells + 2 uM doxorubicin, measured here: viability with 2 uM doxorubicin, stronger effect = lower value
[8] = H69AR cells, compound alone cytotoxicity

O=C(NCC(F)(F)F)Nc1cccnc1
viability [1]: 82% (inactive)
viability [2]: 92.8% (inactive)
viability [3]: 99.6% (inactive)
differential viability (reversal) ([4]; H69AR cells + 2 uM doxorubicin): 6% (inactive)
viability [4, 7]: 93.6%
viability [4, 8]: 99.6%
inhibition [5]: -4.19% (inactive)
inhibition [6]: -4% (inactive)

CN1CC=C2C(C#N)=C(N)C(C#N)(C#N)C(Cc3ccccc3)C2C1 (centres undefined)
viability [1]: 85% (inactive)
viability [2]: 69% (inactive)
viability [3]: 84.6% (inactive)
differential viability (reversal) ([4]; H69AR cells + 2 uM doxorubicin): -2.88% (inactive)
viability [4, 7]: 87.5%
viability [4, 8]: 84.6%
inhibition [5]: -8.22% (inactive)
inhibition [6]: -7.26% (inactive)

CCn1c(SCC(=O)Nc2ccc3c(c2)OCO3)nnc1-c1cnccn1
viability [1]: 89% (inactive)
viability [2]: 93.1% (inactive)
viability [3]: 95.4% (inactive)
differential viability (reversal) ([4]; H69AR cells + 2 uM doxorubicin): 5.74% (inactive)
viability [4, 7]: 89.7%
viability [4, 8]: 95.4%
inhibition [5]: -5.62% (inactive)
inhibition [6]: -0.73% (inactive)

CCOc1cccc(C(=O)N(Cc2ccco2)C2CCS(=O)(=O)C2)c1 (centres undefined)
viability [1]: 96% (inactive)
viability [2]: 109% (inactive)
viability [3]: 97.6% (inactive)
differential viability (reversal) ([4]; H69AR cells + 2 uM doxorubicin): 8.11% (inactive)
viability [4, 7]: 89.5%
viability [4, 8]: 97.6%
inhibition [5]: -5.95% (inactive)
inhibition [6]: -1.09% (inactive)

CCN(CC)c1nc(N(CC)CC)[nH]c(=O)n1
viability [1]: 112% (inactive)
viability [2]: 110% (inactive)
viability [3]: 94.7% (inactive)
differential viability (reversal) ([4]; H69AR cells + 2 uM doxorubicin): 2.19% (inactive)
viability [4, 7]: 92.6%
viability [4, 8]: 94.7%
inhibition [5]: -4.94% (inactive)
inhibition [6]: 6.72% (inactive)

CCN(C(C)=O)c1nnc(CSc2nc3ccccc3s2)s1
viability [1]: 114% (inactive)
viability [2]: 72.5% (inactive)
viability [3]: 100% (inactive)
differential viability (reversal) ([4]; H69AR cells + 2 uM doxorubicin): 13.3% (inactive)
viability [4, 7]: 86.7%
viability [4, 8]: 100%
inhibition [5]: -0.52% (inactive)
inhibition [6]: -2.95% (inactive)

Cc1ccc(C)c(CSc2nnc(CCN)o2)c1
viability [1]: 101% (inactive)
viability [2]: 41.5% (inactive)
viability [3]: 71.2% (inactive)
differential viability (reversal) ([4]; H69AR cells + 2 uM doxorubicin): -20.6% (inactive)
viability [4, 7]: 91.8%
viability [4, 8]: 71.2%
inhibition [5]: -7.67% (inactive)
inhibition [6]: 5.45% (inactive)

Cc1occc1-c1nc(-c2ccncc2)no1
viability [1]: 79% (inactive)
viability [2]: 83.2% (inactive)
viability [3]: 95.4% (inactive)
differential viability (reversal) ([4]; H69AR cells + 2 uM doxorubicin): 2.9% (inactive)
viability [4, 7]: 92.5%
viability [4, 8]: 95.4%
inhibition [5]: 0.96% (inactive)
inhibition [6]: -8.87% (inactive)

CC1CCN(S(=O)(=O)c2ccc(Br)s2)CC1
viability [1]: 98% (inactive)
viability [2]: 91.1% (inactive)
viability [3]: 87.5% (inactive)
differential viability (reversal) ([4]; H69AR cells + 2 uM doxorubicin): 6.46% (inactive)
viability [4, 7]: 81.1%
viability [4, 8]: 87.5%
inhibition [5]: -2.6% (inactive)
inhibition [6]: -1.8% (inactive)

O=c1[nH]c2cc3c(cc2cc1C(c1nnnn1C1CCCCC1)N1CCSCC1)OCCO3 (centres undefined)
viability [1]: 97% (inactive)
viability [2]: 93.1% (inactive)
viability [3]: 98.8% (inactive)
differential viability (reversal) ([4]; H69AR cells + 2 uM doxorubicin): -1.53% (inactive)
viability [4, 7]: 100%
viability [4, 8]: 98.8%
inhibition [5]: -0.81% (inactive)
inhibition [6]: 1.45% (inactive)

CCOC(=O)c1c(C)oc2ccc(NS(=O)(=O)c3ccc4c5c(cccc35)C(=O)N4)cc12
viability [1]: 103% (inactive)
viability [2]: 76.9% (inactive)
viability [3]: 83.9% (inactive)
differential viability (reversal) ([4]; H69AR cells + 2 uM doxorubicin): 0.75% (inactive)
viability [4, 7]: 83.1%
viability [4, 8]: 83.9%
inhibition [5]: -7.53% (inactive)
inhibition [6]: 5.27% (inactive)

Cc1c(NC(=O)C(C)Oc2ncnc3ccccc23)c(=O)n(-c2ccccc2)n1C (centres undefined)
viability [1]: 115% (inactive)
viability [2]: 91.9% (inactive)
viability [3]: 97% (inactive)
differential viability (reversal) ([4]; H69AR cells + 2 uM doxorubicin): 7.01% (inactive)
viability [4, 7]: 90%
viability [4, 8]: 97%
inhibition [5]: -4.42% (inactive)
inhibition [6]: -3.28% (inactive)

O=C(CSc1nnc(NC(=O)C2CCC2)s1)NC1CC1
viability [1]: 100% (inactive)
viability [2]: 106% (inactive)
viability [3]: 106% (inactive)
differential viability (reversal) ([4]; H69AR cells + 2 uM doxorubicin): 12.2% (inactive)
viability [4, 7]: 93.4%
viability [4, 8]: 106%
inhibition [5]: -6.76% (inactive)
inhibition [6]: 2% (inactive)

COc1ccc(NC(=O)CSc2ccccn2)cc1OC
viability [1]: 87% (inactive)
viability [2]: 97.3% (inactive)
viability [3]: 95.1% (inactive)
differential viability (reversal) ([4]; H69AR cells + 2 uM doxorubicin): 20.2% (inactive)
viability [4, 7]: 74.9%
viability [4, 8]: 95.1%
inhibition [5]: 2% (inactive)
inhibition [6]: 1.82% (inactive)

CC(=O)c1ccc(NC(=O)CCc2c(C)nc3ncnn3c2C)cc1
viability [1]: 100% (inactive)
viability [2]: 87.5% (inactive)
viability [3]: 93.1% (inactive)
differential viability (reversal) ([4]; H69AR cells + 2 uM doxorubicin): 6.04% (inactive)
viability [4, 7]: 87.1%
viability [4, 8]: 93.1%
inhibition [5]: -1.3% (inactive)
inhibition [6]: -5.08% (inactive)

O=C(NC(=O)c1ccc(Cl)cc1)Nc1cc(N2CCCCC2)ncn1
viability [1]: 85% (inactive)
viability [2]: 93.9% (inactive)
viability [3]: 91.1% (inactive)
differential viability (reversal) ([4]; H69AR cells + 2 uM doxorubicin): -1.91% (inactive)
viability [4, 7]: 93%
viability [4, 8]: 91.1%
inhibition [5]: -7.4% (inactive)
inhibition [6]: 3.87% (inactive)

Cc1cccc(C)c1NC(=O)COC(=O)c1nonc1N
viability [1]: 79% (inactive)
viability [2]: 108% (inactive)
viability [3]: 98.9% (inactive)
differential viability (reversal) ([4]; H69AR cells + 2 uM doxorubicin): 4.63% (inactive)
viability [4, 7]: 94.3%
viability [4, 8]: 98.9%
inhibition [5]: -4.13% (inactive)
inhibition [6]: -7.09% (inactive)

O=C1C(Cl)=C(NCC2CCCO2)C(=O)N1CCc1ccccc1 (centres undefined)
viability [1]: 75% (inactive)
viability [2]: 111% (inactive)
viability [3]: 87.4% (inactive)
differential viability (reversal) ([4]; H69AR cells + 2 uM doxorubicin): 8.39% (inactive)
viability [4, 7]: 79%
viability [4, 8]: 87.4%
inhibition [5]: -0.82% (inactive)
inhibition [6]: -4.03% (inactive)
